Assay results of several laboratories.
Protocols differ between the studies behind these lines.
Target: Calcium/calmodulin-dependent protein kinase type II subunit beta (CAMK2B, Homo sapiens, UniProt Q13554)

COc1cnc(Nc2cccc(S(N)(=O)=O)c2)nc1N1CCN(c2ccccc2)C(=O)C1
remaining binding (binding, competition with immobilised ligand; 1 µM): 100%

FC(F)(F)Oc1cccc(-c2cnc3ccc(-c4ccncc4)nn23)c1
remaining binding (cell-free assay, competition with immobilised ligand; 5 µM): 47%

CN(C)c1nccc(-c2cnn3ncccc23)n1
remaining binding (binding; 1 µM): 65%

C=CC(=O)N1CCC(C(=O)NCC(=O)N2CCN(c3nc(-c4cnc(N)nc4C(F)F)nc(N4CCOCC4)n3)CC2)CC1
remaining binding (binding, competition with immobilised ligand; 1 µM): 100%

CS(=O)(=O)NCC[C@H](NC(=O)c1cncc2c1cnn2-c1ccc(F)cc1)c1ccnc(S(C)(=O)=O)c1
remaining binding (cell-free assay, competition with immobilised ligand; 1 µM): 100%

CNC(=O)[C@@H]1CC[C@@H](n2c(-c3ccc4cnccc4c3)nc3ccc(C(=O)NCc4cccc(C(N)=O)c4)cc32)C1
remaining binding (binding, competition with immobilised ligand; 1 µM): 100%

CN(c1nccc(-c2cnn3ncccc23)n1)C1CC1
remaining binding (binding; 1 µM): 84%

CN(c1ccnc(CNc2nc(Nc3ccc4c(c3)CC(=O)N4)ncc2C(F)(F)F)n1)S(C)(=O)=O
remaining binding (cell-free assay, competition with immobilised ligand; 1 µM): 86%

O=C(c1ccc(Nc2ncc(Cl)c(-c3cc4ccccc4s3)n2)cc1)N1CCC(N2CCCC2)CC1
remaining binding (binding, competition with immobilised ligand; 1 µM): 83%

N[C@H]1CCN(c2nccc(-c3cnn4ncccc34)n2)C1
remaining binding (binding; 1 µM): 100%

CN([C@@H]1CCc2c(CC(=O)O)c3cc(S(C)(=O)=O)ccc3n2C1)S(=O)(=O)c1ccc(F)cc1
remaining binding (cell-free assay, competition with immobilised ligand; 1 µM): 100%

C[C@H]1CCN(c2nccc(-c3cnn4ncccc34)n2)C1
remaining binding (binding; 1 µM): 80%

Cc1cc(NC(=O)c2cccc(S(F)(F)(F)(F)F)c2)cc(-n2ccn3nc(-c4cccnc4)cc23)c1
remaining binding (cell-free assay, competition with immobilised ligand; 1 µM): 100%

O=C(NCC1CCOCC1)c1n[nH]cc1NC(=O)c1c(F)cccc1F
remaining binding (binding, competition with immobilised ligand; 1 µM): 75%

Nc1ncc2c(n1)-c1c([nH]c3ccc(C#CC4CC4)cc13)CCCC2
remaining binding (binding, competition with immobilised ligand; 1 µM): 100%

O=C(NCCCN1CCOCC1)c1ccc(Nc2nccc(-c3cc4ccccc4s3)n2)cc1
remaining binding (binding, competition with immobilised ligand; 1 µM): 83%

CO[C@H]1CC[C@H](CNc2ccc(S(=O)(=O)NC(=O)c3ccc(N4CCN(CC5=C(c6ccc(Cl)cc6)CC(C)(C)CC5)CC4)cc3Oc3cnc4[nH]ccc4c3)cc2[N+](=O)[O-])CC1
remaining binding (cell-free assay, competition with immobilised ligand; 1 µM): 80%

CC1CCCN1c1nccc(-c2cnn3ncccc23)n1 (stereo not drawn)
remaining binding (binding; 1 µM): 98%

O=C(c1ccc(Nc2ncc(Cl)c(-c3ccc(Cl)s3)n2)cc1)N1CCC(N2CCCC2)CC1
remaining binding (binding, competition with immobilised ligand; 1 µM): 87%

CN(CCCC(F)(F)F)c1nccc(-c2cnn3ncccc23)n1
remaining binding (binding; 1 µM): 100%

C[C@H](c1ccnc(Nc2nc3ccc(-c4cc(N(C)C)ncn4)cc3[nH]2)c1)N1CCN(C(=O)CC(F)(F)F)CC1
remaining binding (cell-free assay, competition with immobilised ligand; 0.1 µM): 92%
